Tests used:
fusion proteins = test: Competition of labeled ATP binding to fusion proteins; details: excess of cold, nonlabeled competitor nucleotide
[1] = molecular target: T1, GST-PDZ 1+2+3 fusion protein of hDlg (Homo sapiens, UniProt Q12959); test: Solution nitrocellulose filter ATP-binding assay, GST-PDZ1+2+3 of hDlg; details: Scatchard analysis, Fig. 4 inset
In short: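 Scatchard: 2.0 µg glutathione-eluted, dialysed GST-PDZ1+2+3 incubated in solution with increasing ATP concentrations plus [γ-32P]ATP, 3 h on ice in Hepes pH 7.6 buffer containing 1.0 mM MgCl2. Bound label captured on nitrocellulose filter, washed, scintillation-counted. Parallel GST control at each ATP concentration; cold ATP quantified by absorbance at 259 nm; each value is the average of duplicates.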

PDZ 3 domain of hDlg = test: Solution filter ATP-binding assay, PDZ3 of hDlg; design: species or system human; details: 100 nM cold ATP, pH 7.6, 3 h on ice, Fig. 3 B
In short: (§1)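 Solution assay: purified protein (GST fusions eluted from glutathione beads with 5.0 mM reduced glutathione, then dialysed into binding buffer) incubated with [γ-32P]ATP (100-500 nCi) plus 100 nM cold ATP. Buffer: 10 mM Hepes pH 7.6, 50 mM KCl, 75 mM NaCl, 1.0 mM MgCl2, 1.0 mM EGTA. Incubated 3 h on ice, filtered through nitrocellulose, washed, scintillation-counted. GST or BSA nonspecific controls; duplicate or triplicate.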

[2] = molecular target: T1, GST-PDZ 1+2+3 fusion protein of hDlg; test: Surface plasmon resonance; format: binding; details: 0.5 or 2.0 mM ATP-Mg2+ complex; orientation of the experiment not stated; data not shown
[3] = system: GST-PDZ3 fusion protein of Dlg; test: In vitro ATP binding, Dlg GST-PDZ3; design: species or system Drosophila; details: data not shown
In short: as §1

PDZ domains = test: Nucleotide binding with radiolabeled GTP; details: data not shown

T1 sequence (Q12959 201-584): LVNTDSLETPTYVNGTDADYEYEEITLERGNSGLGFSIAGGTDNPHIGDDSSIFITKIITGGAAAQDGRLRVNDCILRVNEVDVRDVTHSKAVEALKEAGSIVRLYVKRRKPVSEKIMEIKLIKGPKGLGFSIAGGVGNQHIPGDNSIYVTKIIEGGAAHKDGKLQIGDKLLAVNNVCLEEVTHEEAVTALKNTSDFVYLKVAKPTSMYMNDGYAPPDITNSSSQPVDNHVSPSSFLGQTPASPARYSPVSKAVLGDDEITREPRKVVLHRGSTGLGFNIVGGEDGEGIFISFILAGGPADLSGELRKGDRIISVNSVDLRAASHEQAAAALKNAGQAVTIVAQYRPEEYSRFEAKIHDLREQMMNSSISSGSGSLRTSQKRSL

Structure (SMILES)	binding of labeled ATP in presence of competitor (fusion proteins)	ATP binding sites (Scatchard) [1]	ATP binding (PDZ 3 domain of hDlg)	effect of ATP on GST-PDZ 1+2+3 / Kv1.4 peptide binding affinity [2]	ATP binding [3]	binding of radiolabeled GTP (PDZ domains)
Nc1ncnc2c1ncn2[C@@H]1O[C@H](COP(=O)(O)OP(=O)(O)OP(=O)(O)O)[C@@H](O)[C@H]1O [ATP]	failed	single class of binding sites	inactive for ATP binding	No effect on the binding affinity	binds ATP in vitro	
Nc1nc2c(ncn2[C@@H]2O[C@H](COP(=O)(O)OP(=O)(O)OP(=O)(O)O)[C@@H](O)[C@H]2O)c(=O)[nH]1 [GTP]	succeeded					no binding

— publication PMC2121072 (The Journal of Cell Biology, 1996)
